# High-throughput results deposited in PubChem BioAssay by Sanford-Burnham Center for Chemical Genomics.
# DNMT1 inh = DNMT1 (human) enzyme inhibition; P26358; DNMT1 molecular beacon, Hinp1I cleavage, fluorescence; inhibition (reported as % activation of signal), % at 10 µM; hit rate 0.83% among 360,000; in the data active = inhibition above about 50%
# Scp-1 inhibitor = blocks human Scp-1 phosphatase activity; hit rate 0.88% among 340,000; inhibition, % at 20 µM; Recombinant Scp1, phosphopeptide, malachite green phosphate absorbance;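 active = inhibition above about 50% at 20 µM, limit read from the data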;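 note: plate controls were DMSO wells with enzyme for no effect and wells lacking enzyme for full effect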
#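 Material – SCP-1 phosphatase catalytic domain, residues 76-261 · Buffer or medium – Acidic Tris acetate buffer with magnesium and detergent · Also added – Phospho 17-mer peptide substrate · Compound – single 20 µM dose, 1% DMSO · Times – 45 min room-temperature reaction, 5 min colour, 30 min stabiliser · Technique – Phosphate-binding colour reagent, absorbance read at 630 nm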
# NadD block = inhibitors of Staphylococcus aureus NadD. hit rate 0.78% among 360,000. inhibition, % at 20 µM. purified NadD enzyme, colorimetric absorbance read-out. AID 602399; in the data active = inhibition above about 26%
# STEP inh = STEP (human) phosphatase inhibition; P54829; hit rate 0.25% among 360,000; recombinant STEP, OMFP fluorogenic substrate, fluorescence; AID 588621; inhibition, % at 20 µM;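 active = inhibition at 20 µM, scaled per plate between control wells, above about 37%, limit read from the data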;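 note: 0% = DMSO with enzyme and substrate and 100% = substrate only without enzyme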
#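 Measure: Control-normalized % inhibition with plate pattern correction | Test system: STEP phosphatase, cell-free reaction | Medium: pH 6.0 Bis-Tris with DTT and Tween 20 | Technique: Fluorescence, 480/540 nm | Times: Reaction 20 min, ambient temperature | Doses: Single compound dose of 20 µM, 1% DMSO final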
# LMPTP block = blocks human LMPTP phosphatase; P24666; recombinant LMPTP-A, OMFP fluorogenic substrate, fluorescence intensity; inhibition, % at 20 µM; hit rate 0.22% among 360,000;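 active = compounds that cut the enzyme signal by at least half of the control window in the single-dose screen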;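 note: plate controls were DMSO wells with enzyme plus substrate for no effect and substrate without enzyme for full effect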
# Target sequence (P24666 whole entry, looked up): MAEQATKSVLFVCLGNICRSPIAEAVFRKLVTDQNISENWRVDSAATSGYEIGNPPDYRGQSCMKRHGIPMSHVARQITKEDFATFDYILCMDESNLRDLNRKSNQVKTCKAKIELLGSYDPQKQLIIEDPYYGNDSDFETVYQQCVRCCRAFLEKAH
#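 Assay system: LMPTP-A phosphatase enzyme | Input: 0.625 nM enzyme | Also added: Fluorogenic phosphatase substrate OMFP at 400 µM final | Compound dosing: One test concentration per compound, 20 µM, with 3% DMSO overall | Schedule: 50 min enzyme reaction at room temperature, protected from light | Signal: Fluorescence intensity | Benchmarks: no-enzyme and uninhibited controls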
# SUMO1-SIM PPI = alters human SUMO1 binding to SIM partners | P63165 | SUMO1 binding to a labelled peptide, TR-FRET, 1 h | inhibition, % at 20 µM | hit rate 0.33% among 360,000 | AID 602429; in the data active = inhibition above about 37%
# Target sequence (P63165 whole entry, looked up): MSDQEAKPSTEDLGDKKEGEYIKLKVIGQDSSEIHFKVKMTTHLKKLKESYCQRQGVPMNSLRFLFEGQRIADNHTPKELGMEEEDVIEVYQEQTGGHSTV
# NadD inh conf = confirmation of Staphylococcus aureus NadD inhibitors. shares compounds with NadD block. purified S. aureus NadD, colorimetric enzyme assay. inhibition, % at 20 µM. hit rate 13% among 2,000; in the data active = inhibition mostly above about 42%, no sharp cut-off; inactive = mostly below about 42%
# An asterisk follows results filed as active; · = no result shown. A selection: hits, their analogues and other compounds. The true share with any hit is near 2.3%.
SMILES,DNMT1 inh,Scp-1 inhibitor,NadD block,STEP inh,LMPTP block,SUMO1-SIM PPI,NadD inh conf
N=C1S/C(=C\c2ccc(-c3cccc(Cl)c3)o2)C(=O)N1c1nccs1,112*,3,76*,2,33,23,2
N#C/C(=C(/O)CN1CCN(c2ccccc2F)CC1)c1nc(-c2ccccc2)cs1,-11,-8,31*,7,0,2,25
CN(C)c1c(F)cc(C(=O)NCc2ccccc2)cc1F,0,-5,7,2,-1,-1,·
CC(CNC(=O)c1ccccc1Cl)NC(=O)c1ccccc1Cl (configuration not stated),16,5,-4,14,11,8,·
COc1cc(C2c3c(c(C)c(C)oc3=O)Oc3c(C)c(C)oc(=O)c32)ccc1OS(=O)(=O)c1ccc(C)cc1,-10,-2,32*,3,2,10,2
Cc1ccccc1NC(=S)NC(=O)c1cc(-c2ccccc2)nc2ccccc12,-6,3,38*,4,2,-2,28
Cc1cc(Cl)ccc1N=c1ssnc1Cl,-8,-15,28,13,44,8,·
O=C(OCc1c(-c2ccccc2)ncc2ccccc12)c1cccs1,-4,22,9,0,1,-2,·
